# Activity calls are given as the source filed them. The calls are words filed in the database; no cut-off is given here.
# Legend:
# [1] = tested on: Mycobacterium tuberculosis; assay: Antitubercular activity against Mycobacterium tuberculosis H37Rv ATCC 27294/XDR-TB incubated for 28 days by agar dilution method; format: functional; conditions: 672 h
# How it was run: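 Agar dilution: two-fold dilutions in Middlebrook 7H11 agar with OADC. Inoculum from fresh 7H11/OADC slants adjusted to 1 mg/mL wet weight in 0.05% Tween 80 saline, diluted 10^-2 (~10⁷ cfu/mL); 5 µL spotted per tube. Incubated 37 °C; MIC, lowest concentration fully inhibiting growth, read after 28 days, in triplicate.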
# [2] = tested on: Chrysosporium keratinophilum; assay: Antifungal activity against Chrysosporium keratinophilum at 1 mg/ml incubated for 3 days; format: functional; conditions: for zone of inhibition at 1000 µg/mL: 72 h, read-out: IZ
# How it was run: (§1)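 Well plate method on potato dextrose agar. Fungal stock suspended in distilled water with Tween 80 and swabbed over plates. Samples in DMSO at 1 and 0.5 mg/mL added to wells, incubated 25 °C for 3 days, then scored for inhibition zones; fluconazole standard.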
# [3] = tested on: Chrysosporium keratinophilum; assay: Antifungal activity against Chrysosporium keratinophilum at 0.5 mg/ml incubated for 3 days; format: functional; conditions: for zone of inhibition at 500 µg/mL: 72 h, read-out: IZ; how it was run: as §1
# Salmonella typhi [4] = assay: Antibacterial activity against Salmonella typhi at 1 mg/ml incubated for 18 hrs by well plate technique; format: functional, Salmonella enterica subsp. enterica serovar Typhi; conditions: for zone of inhibition at 1000 µg/mL: Salmonella enterica, read-out: DIZ
# How it was run: (§2)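 Well diffusion on nutrient agar; strains kept on nutrient agar at 37 °C, grown statically in nutrient broth 18-24 h at 37 °C, diluted in saline, 0.1 ml spread per plate. Compounds in DMSO at 1 and 0.5 mg/mL added to cork-bored wells; 18 h at 37 °C. Inhibition zone diameter measured, DMSO value subtracted; triplicate; streptomycin reference.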
# Escherichia coli [5] = assay: Antibacterial activity against Escherichia coli at 0.5 mg/ml incubated for 18 hrs by well plate technique; format: functional; conditions: for zone of inhibition at 500 µg/mL: read-out: DIZ
# How it was run: (§3)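 Bacteria kept on nutrient agar at 37 °C, grown statically in nutrient broth (start ~10-100 cfu/mL) at 37 °C for 18-24 h. Suspensions diluted in saline and spread on nutrient agar, then wells cut with a cork borer. Compound in DMSO at 1 or 0.5 mg/mL added to wells, 37 °C, 18 h. Inhibition zone diameter measured minus DMSO value; triplicate; streptomycin standard.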
# Pseudomonas aeruginosa [6] = assay: Antibacterial activity against Pseudomonas aeruginosa at 0.5 mg/ml incubated for 18 hrs by well plate technique; format: functional; conditions: for zone of inhibition at 500 µg/mL: read-out: DIZ; how it was run: as §3
# [7] = Antioxidant activity assessed as DPPH radical scavenging activity incubated for 10 mins by UV-visible spectrometry; format: physicochemical
# How it was run: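 DPPH free-radical scavenging; absorbance read at 517 nm against a methanol blank. % scavenging = (A control − A sample)/A control × 100.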
# Candida albicans [8] = assay: Antifungal activity against Candida albicans at 1 mg/ml incubated for 3 days; format: functional; conditions: for zone of inhibition at 1000 µg/mL: 72 h, read-out: IZ; how it was run: as §1
# Staphylococcus aureus [9] = assay: Antibacterial activity against Staphylococcus aureus at 1 mg/ml incubated for 18 hrs by well plate technique; format: functional; conditions: for zone of inhibition at 1000 µg/mL: read-out: DIZ; how it was run: as §3
# Aspergillus flavus [10] = assay: Antifungal activity against Aspergillus flavus at 1 mg/ml incubated for 3 days; format: functional; conditions: for zone of inhibition at 1000 µg/mL: 72 h, read-out: IZ; how it was run: as §1
# Escherichia coli [11] = assay: Antibacterial activity against Escherichia coli at 1 mg/ml incubated for 18 hrs by well plate technique; format: functional; conditions: for zone of inhibition at 1000 µg/mL: read-out: DIZ; how it was run: as §3
# Aspergillus flavus [12] = assay: Antifungal activity against Aspergillus flavus at 0.5 mg/ml incubated for 3 days; format: functional; conditions: for zone of inhibition at 500 µg/mL: 72 h, read-out: IZ; how it was run: as §1
# Candida albicans [13] = assay: Antifungal activity against Candida albicans at 0.5 mg/ml incubated for 3 days; format: functional; conditions: for zone of inhibition at 500 µg/mL: 72 h, read-out: IZ; how it was run: as §1
# Pseudomonas aeruginosa [14] = assay: Antibacterial activity against Pseudomonas aeruginosa at 1 mg/ml incubated for 18 hrs by well plate technique; format: functional; conditions: for zone of inhibition at 1000 µg/mL: read-out: DIZ; how it was run: as §3
# Salmonella typhi [15] = assay: Antibacterial activity against Salmonella typhi at 0.5 mg/ml incubated for 18 hrs by well plate technique; format: functional, Salmonella enterica subsp. enterica serovar Typhi; conditions: for zone of inhibition at 500 µg/mL: Salmonella enterica, read-out: DIZ; how it was run: as §2
# Staphylococcus aureus [16] = assay: Antibacterial activity against Staphylococcus aureus at 0.5 mg/ml incubated for 18 hrs by well plate technique; format: functional; conditions: for zone of inhibition at 500 µg/mL: read-out: DIZ; how it was run: as §3
# [17] = Salmonella enterica subsp. enterica serovar Typhi
Compound,MIC [1],zone of inhibition at 1000 µg/mL (Salmonella typhi [4]),zone of inhibition at 500 µg/mL (Escherichia coli [5]),zone of inhibition at 500 µg/mL (Pseudomonas aeruginosa [6]),inhibition (INH) [7],zone of inhibition at 1000 µg/mL (Staphylococcus aureus [9]),zone of inhibition at 1000 µg/mL (Escherichia coli [11]),zone of inhibition at 1000 µg/mL (Pseudomonas aeruginosa [14]),zone of inhibition at 500 µg/mL (Salmonella typhi [15]),zone of inhibition at 500 µg/mL (Staphylococcus aureus [16]),zone of inhibition at 1000 µg/mL [2],zone of inhibition at 500 µg/mL [3],zone of inhibition at 1000 µg/mL (Candida albicans [8]),zone of inhibition at 1000 µg/mL (Aspergillus flavus [10]),zone of inhibition at 500 µg/mL (Aspergillus flavus [12]),zone of inhibition at 500 µg/mL (Candida albicans [13]),other results
Cc1nn2c(-c3nc4cc([N+](=O)[O-])ccc4[nH]3)c(-c3ccc(Cl)cc3)nc2s1,50 µg/mL,6 mm,4 mm,5 mm,29.8%,9 mm,6 mm,8 mm,4 mm,7 mm,,,,,,,inhibition zone (IZ) [2]: inactive; inhibition zone (IZ) [3]: inactive; inhibition zone (IZ) (Candida albicans [8]): inactive; inhibition zone (IZ) (Aspergillus flavus [10]): inactive; inhibition zone (IZ) (Aspergillus flavus [12]): inactive; inhibition zone (IZ) (Candida albicans [13]): inactive
OC(Cn1cncn1)(Cn1cncn1)c1ccc(F)cc1F [FLUCONAZOLE],,,,,,,,,,,16 mm,14 mm,23 mm,14 mm,10 mm,20 mm,
Cc1cc(C(C)(C)C)c(O)c(C(C)(C)C)c1 [BUTYLATED HYDROXYTOLUENE],,,,,88.6%,,,,,,,,,,,,
Cc1ccc(-c2nc3sc(C)nn3c2-c2nc3cc(Cl)ccc3[nH]2)cc1,50 µg/mL,8 mm,5 mm,6 mm,30.6%,10 mm,8 mm,9 mm,7 mm,7 mm,2 mm,,4 mm,3 mm,1 mm,1 mm,inhibition zone (IZ) [3]: inactive
Cc1nn2c(-c3nc4cc([N+](=O)[O-])ccc4[nH]3)c(-c3ccc(F)cc3)nc2s1,50 µg/mL,2 mm,2 mm,3 mm,25.9%,3 mm,4 mm,1 mm,1 mm,2 mm,,,,,,,inhibition zone (IZ) [2]: inactive; inhibition zone (IZ) [3]: inactive; inhibition zone (IZ) (Candida albicans [8]): inactive; inhibition zone (IZ) (Aspergillus flavus [10]): inactive; inhibition zone (IZ) (Aspergillus flavus [12]): inactive; inhibition zone (IZ) (Candida albicans [13]): inactive
Cc1nn2c(-c3nc4cc(Cl)ccc4[nH]3)c(-c3ccc(F)cc3)nc2s1,25 µg/mL,10 mm,8 mm,10 mm,39.5%,9 mm,11 mm,13 mm,7 mm,6 mm,8 mm,6 mm,9 mm,7 mm,5 mm,7 mm,
NC(=O)c1cnccn1 [PYRAZINAMIDE],50 µg/mL,,,,,,,,,,,,,,,,
CN[C@@H]1[C@H](O[C@H]2[C@H](O[C@H]3[C@H](O)[C@@H](O)[C@H](N=C(N)N)[C@@H](O)[C@@H]3N=C(N)N)O[C@@H](C)[C@]2(O)C=O)O[C@@H](CO)[C@H](O)[C@H]1O [STREPTOMYCIN],,17.2 mm,14.3 mm,13.6 mm,,16.8 mm,18.6 mm,16.7 mm,15.7 mm,12.5 mm,,,,,,,
NNC(=O)c1ccncc1 [ISONIAZID],0.1 µg/mL,,,,,,,,,,,,,,,,
COc1ccc(-c2nc3sc(C)nn3c2-c2nc3cc([N+](=O)[O-])ccc3[nH]2)cc1,12.5 µg/mL,,,,22.6%,,,,,,3 mm,2 mm,2 mm,2 mm,1 mm,1 mm,diameter of the inhibition zone (DIZ) (Salmonella typhi [4]; [17]): inactive; diameter of the inhibition zone (DIZ) (Escherichia coli [5]): inactive; diameter of the inhibition zone (DIZ) (Pseudomonas aeruginosa [6]): inactive; diameter of the inhibition zone (DIZ) (Staphylococcus aureus [9]): inactive; diameter of the inhibition zone (DIZ) (Escherichia coli [11]): inactive; diameter of the inhibition zone (DIZ) (Pseudomonas aeruginosa [14]): inactive; diameter of the inhibition zone (DIZ) (Salmonella typhi [15]; [17]): inactive; diameter of the inhibition zone (DIZ) (Staphylococcus aureus [16]): inactive
Cc1ccc(-c2nn3c(-c4nc5ccccc5[nH]4)c(-c4ccc(F)cc4)nc3s2)cc1,12.5 µg/mL,15 mm,9 mm,10 mm,22.6%,14 mm,13 mm,13 mm,13 mm,11 mm,5 mm,3 mm,6 mm,6 mm,4 mm,4 mm,
COc1ccc(-c2nc3sc(-c4ccccc4)nn3c2-c2nc3cc([N+](=O)[O-])ccc3[nH]2)cc1,50 µg/mL,6 mm,3 mm,3 mm,23.4%,4 mm,4 mm,5 mm,3 mm,2 mm,4 mm,2 mm,3 mm,3 mm,1 mm,,inhibition zone (IZ) (Candida albicans [13]): inactive
CC[C@@H](CO)NCCN[C@@H](CC)CO [ETHAMBUTOL],3.13 µg/mL,,,,,,,,,,,,,,,,

# From ChEMBL document CHEMBL3414425, “Synthesis and biological evaluation of new imidazo[2,1-b][1,3,4]thiadiazole-benzimidazole derivatives” (Eur J Med Chem, 2015)
